Experiments:
Type in all cases: functional
H4 [1] = assay: Induction of light chain 3-GFP level in human H4 cells at 6.8 uM after 24 hrs by high throughput fluorescence microscopy relative to control
In short: (§1)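 H4 cells stably expressing LC3-GFP, grown in DMEM with 10% FBS, penicillin/streptomycin and 2 mM L-glutamine at 37°C, 5% CO2. Cells were seeded in 96-well plates and exposed to library compounds at 3–12 μM for 24 h, then fixed in 4% paraformaldehyde and stained with 3 μg/ml DAPI. LC3-GFP spot number, size and intensity were measured by high-throughput fluorescence microscopy and expressed relative to DMSO. Triplicates, mean ± SD.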

H4 [2] = assay: Increase in light chain 3-GFP+ autophagosome vesicle intensity per cell in human H4 cells at 6.8 uM after 24 hrs by high throughput fluorescence microscopy relative to control
In short: (§2)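 H4 cells stably expressing LC3-GFP were grown in DMEM with 10% FBS and 2 mM L-glutamine at 37°C, 5% CO2. They were exposed to each compound for 24 h, with DMSO as negative and rapamycin as positive control. Cells were then fixed in 4% paraformaldehyde and stained with 3 μg/ml DAPI. High-throughput fluorescence imaging scored LC3-GFP spot number, size and intensity, expressed relative to DMSO. Mean ± SD of triplicates; experiments repeated three times.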

H4 [3] = assay: Increase in light chain 3-GFP+ autophagosome vesicle area per cell in human H4 cells at 6.8 uM after 24 hrs by high throughput fluorescence microscopy relative to control
In short: (§3)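 H4 cells stably expressing LC3-GFP, seeded in 96-well plates and exposed to compound for 24 h; screening concentrations were 3–12 μM, with rapamycin 0.22 μM and bafilomycin A1 0.40 μM. Cells fixed in 4% paraformaldehyde and stained with 3 μg/ml DAPI. Number, size and intensity of LC3-GFP spots measured by high-throughput fluorescence microscopy and expressed as percent of DMSO-treated wells. Rapamycin was the positive control. Triplicate wells, mean ± SD; experiments repeated three times.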

H4 [4] = assay: Increase in light chain 3-GFP+ autophagosome vesicle number per cell in human H4 cells at 6.8 uM after 24 hrs by high throughput fluorescence microscopy relative to control; in short: as §2
H4 [5] = assay: Increase in light chain 3-GFP+ autophagosome vesicle number per cell in human H4 cells at 7.4 uM after 24 hrs by high throughput fluorescence microscopy relative to control
In short: (§4)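 H4 cells stably expressing LC3-GFP, kept in DMEM/10% FBS at 37°C, 5% CO2, were seeded in 96-well plates and exposed to compound for 24 h. Cells were then fixed in 4% paraformaldehyde and stained with 3 μg/ml DAPI. Automated fluorescence microscopy scored the number, size and intensity of LC3-GFP spots. Values are percent of DMSO wells, in triplicate, mean ± SD. Rapamycin served as positive control.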

H4 [6] = assay: Induction of light chain 3-GFP level in human H4 cells at 7.4 uM after 24 hrs by high throughput fluorescence microscopy relative to control; in short: as §4
H4 [7] = assay: Increase in light chain 3-GFP+ autophagosome vesicle intensity per cell in human H4 cells at 11.3 uM after 24 hrs by high throughput fluorescence microscopy relative to control
In short: (§5)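 H4 cells stably expressing LC3-GFP, seeded in 96-well plates and exposed to compound for 24 h; fixed in 4% paraformaldehyde, nuclei stained with 3 μg/ml DAPI. Automated fluorescence microscopy scored number, size and intensity of LC3-GFP spots; values expressed relative to DMSO-treated wells, rapamycin positive control. Triplicate wells, mean ± SD; experiments repeated three times.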

H4 [8] = assay: Increase in light chain 3-GFP+ autophagosome vesicle area per cell in human H4 cells at 11.3 uM after 24 hrs by high throughput fluorescence microscopy relative to control; in short: as §5
H4 [9] = assay: Increase in light chain 3-GFP+ autophagosome vesicle area per cell in human H4 cells at 8.5 uM after 24 hrs by high throughput fluorescence microscopy relative to control; in short: as §3
H4 [10] = assay: Increase in light chain 3-GFP+ autophagosome vesicle intensity per cell in human H4 cells at 8.5 uM after 24 hrs by high throughput fluorescence microscopy relative to control; in short: as §2
H4 [11] = assay: Increase in light chain 3-GFP+ autophagosome vesicle number per cell in human H4 cells at 8.5 uM after 24 hrs by high throughput fluorescence microscopy relative to control; in short: as §1
H4 [12] = assay: Induction of light chain 3-GFP level in human H4 cells at 8.5 uM after 24 hrs by high throughput fluorescence microscopy relative to control; in short: as §1
H4 [13] = assay: Effect on FYVE-RFP+ vesicle intensity per cell in human H4 cells after 8 hrs relative to control; parameters: concentration or dose not given beside the values
In short: (§6)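 H4 cells stably expressing FYVE-RFP (H4-FYVE), grown in DMEM with 10% FBS, penicillin/streptomycin and 2 mM L-glutamine at 37°C, 5% CO2, seeded in 96-well plates and exposed to compound. Fixed in 4% paraformaldehyde, nuclei stained with 3 μg/ml DAPI, FYVE-RFP+ vesicles quantified by high-throughput fluorescence microscopy against DMSO control. Triplicate wells, mean ± SD.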

H4 [14] = assay: Increase in light chain 3-GFP+ autophagosome vesicle number per cell in human H4 cells at 7.71 uM after 24 hrs by high throughput fluorescence microscopy relative to control; in short: as §2
H4 [15] = assay: Increase in long-lived protein degradation in human H4 cells after 24 hrs relative to control; parameters: concentration or dose not given beside the values
H4 [16] = assay: Effect on FYVE-RFP+ vesicle intensity per cell in human H4 cells after 2 hrs relative to control; parameters: concentration or dose not given beside the values; in short: as §6
H4 [17] = assay: Increase in light chain 3-GFP+ autophagosome vesicle area per cell in human H4 cells at 4.8 uM after 24 hrs by high throughput fluorescence microscopy relative to control; in short: as §5
H4 [18] = assay: Increase in light chain 3-GFP+ autophagosome vesicle intensity per cell in human H4 cells at 4.8 uM after 24 hrs by high throughput fluorescence microscopy relative to control; in short: as §5
H4 [19] = assay: Increase in long-lived protein degradation in human H4 cells after 1 hr relative to control; parameters: concentration or dose not given beside the values
H4 [20] = assay: Increase in long-lived protein degradation in human H4 cells after 2 hrs relative to control; parameters: concentration or dose not given beside the values
H4 [21] = assay: Increase in light chain 3-GFP+ autophagosome vesicle area per cell in human H4 cells at 7.71 uM after 24 hrs by high throughput fluorescence microscopy relative to control; in short: as §3
H4 [22] = assay: Increase in light chain 3-GFP+ autophagosome vesicle number per cell in human H4 cells at 4.8 uM after 24 hrs by high throughput fluorescence microscopy relative to control; in short: as §4
H4 [23] = assay: Induction of light chain 3-GFP level in human H4 cells at 4.8 uM after 24 hrs by high throughput fluorescence microscopy relative to control; in short: as §4
H4 [24] = assay: Effect on FYVE-RFP+ vesicle intensity per cell in human H4 cells after 4 hrs relative to control; parameters: concentration or dose not given beside the values; in short: as §6
H4 [25] = assay: Induction of light chain 3-GFP level in human H4 cells at 7.71 uM after 24 hrs by high throughput fluorescence microscopy relative to control; in short: as §1
H4 [26] = assay: Increase in light chain 3-GFP+ autophagosome vesicle intensity per cell in human H4 cells at 7.71 uM after 24 hrs by high throughput fluorescence microscopy relative to control; in short: as §2
H4 [27] = assay: Increase in long-lived protein degradation in human H4 cells after 4 hrs relative to control; parameters: concentration or dose not given beside the values
H4 [28] = assay: Increase in light chain 3-GFP+ autophagosome vesicle intensity per cell in human H4 cells at 3.8 uM after 24 hrs by high throughput fluorescence microscopy relative to control; in short: as §5
H4 [29] = assay: Induction of light chain 3-GFP level in human H4 cells at 3.8 uM after 24 hrs by high throughput fluorescence microscopy relative to control; in short: as §4
H4 [30] = assay: Increase in light chain 3-GFP+ autophagosome vesicle area per cell in human H4 cells at 3.8 uM after 24 hrs by high throughput fluorescence microscopy relative to control; in short: as §5
H4 [31] = assay: Increase in light chain 3-GFP+ autophagosome vesicle number per cell in human H4 cells at 3.8 uM after 24 hrs by high throughput fluorescence microscopy relative to control; in short: as §5
H4 [32] = assay: Increase in light chain 3-GFP+ autophagosome vesicle number per cell in human H4 cells at 8.9 uM after 24 hrs by high throughput fluorescence microscopy relative to control; in short: as §1
H4 [33] = assay: Induction of light chain 3-GFP level in human H4 cells at 8.9 uM after 24 hrs by high throughput fluorescence microscopy relative to control; in short: as §1
H4 [34] = assay: Increase in light chain 3-GFP+ autophagosome vesicle area per cell in human H4 cells at 8.9 uM after 24 hrs by high throughput fluorescence microscopy relative to control; in short: as §3
H4 [35] = assay: Increase in light chain 3-GFP+ autophagosome vesicle intensity per cell in human H4 cells at 8.9 uM after 24 hrs by high throughput fluorescence microscopy relative to control; in short: as §2
H4 [36] = assay: Induction of light chain 3-GFP level in human H4 cells at 12.7 uM after 24 hrs by high throughput fluorescence microscopy relative to control; in short: as §1
H4 [37] = assay: Increase in light chain 3-GFP+ autophagosome vesicle area per cell in human H4 cells at 12.7 uM after 24 hrs by high throughput fluorescence microscopy relative to control
H4 [38] = assay: Increase in light chain 3-GFP+ autophagosome vesicle number per cell in human H4 cells at 12.7 uM after 24 hrs by high throughput fluorescence microscopy relative to control; in short: as §2
H4 [39] = assay: Increase in light chain 3-GFP+ autophagosome vesicle intensity per cell in human H4 cells at 12.7 uM after 24 hrs by high throughput fluorescence microscopy relative to control
H4 [40] = assay: Increase in light chain 3-GFP+ autophagosome vesicle number per cell in human H4 cells at 0.4 uM after 24 hrs by high throughput fluorescence microscopy relative to control; in short: as §5
H4 [41] = assay: Increase in light chain 3-GFP+ autophagosome vesicle area per cell in human H4 cells at 0.4 uM after 24 hrs by high throughput fluorescence microscopy relative to control; in short: as §5
H4 [42] = assay: Induction of light chain 3-GFP level in human H4 cells at 0.4 uM after 24 hrs by high throughput fluorescence microscopy relative to control; in short: as §4
H4 [43] = assay: Increase in light chain 3-GFP+ autophagosome vesicle intensity per cell in human H4 cells at 0.4 uM after 24 hrs by high throughput fluorescence microscopy relative to control; in short: as §5

## COc1cc(/C=C/C(=O)CC(=O)/C=C/c2ccc(O)c(OC)c2)ccc1O [CURCUMIN]
H4 [1]
  Activity: 59.32%
H4 [2]
  Activity: 249.22%
H4 [3]
  Activity: 228.38%
H4 [4]
  Activity: 59.32%

## C[C@@]1(CO)[C@H](O)CC[C@@]2(C)[C@H]1CC[C@H]1C[C@@H]3C[C@@]12CC[C@]3(O)CO [APHIDICOLIN]
H4 [5]
  Activity: 216.53%
H4 [6]
  Activity: 73.06%
H4 [7]
  Activity: 350.13%
H4 [8]
  Activity: 275.5%

## Cc1coc2c1C(=O)C(=O)c1c-2ccc2c1CCCC2(C)C [TANSHINONE IIA]
H4 [9]
  Activity: 264.51%
H4 [10]
  Activity: 273.72%
H4 [11]
  Activity: 210.24%
H4 [12]
  Activity: 79.77%

## NCCNS(=O)(=O)c1cccc2cnccc12
H4 [13]
  Activity: 83.01%
H4 [14]
  Activity: 130.98%
H4 [15]
  Activity: 96.19%
H4 [16]
  Activity: 102.35%
H4 [17]
  Activity: 172.66%
H4 [18]
  Activity: 15083%
H4 [19]
  Activity: 100.94%
H4 [20]
  Activity: 91.55%
H4 [21]
  Activity: 139.79%
H4 [22]
  Activity: 181.04%
H4 [23]
  Activity: 49.3%
H4 [24]
  Activity: 79.63%
H4 [25]
  Activity: 96.7%
H4 [26]
  Activity: 156.16%
H4 [27]
  Activity: 96.55%

## C/C=C(/C)C(=O)O[C@H]1C(C)=C2[C@H]([C@@H]1OC(=O)CCCCCCC)[C@@](C)(OC(C)=O)C[C@H](OC(=O)CCC)[C@@]1(O)[C@H]2OC(=O)[C@@]1(C)O [THAPSIGARGIN]
H4 [28]
  Activity: 187.15%
H4 [29]
  Activity: 63.77%
H4 [30]
  Activity: 199.81%
H4 [31]
  Activity: 193.06%

## C[C@H]([C@H](C)N1CC(=O)NC(=O)C1)N1CC(=O)NC(=O)C1
H4 [32]
  Activity: 339.59%
H4 [33]
  Activity: 45.03%
H4 [34]
  Activity: 402.47%
H4 [35]
  Activity: 483.18%

## C[C@@]12C(=O)OC(=O)[C@]1(C)[C@H]1CC[C@@H]2O1 [CANTHARIDIN]
H4 [36]
  Activity: 24.47%
H4 [37]
  Activity: 332.84%
H4 [38]
  Activity: 259.49%
H4 [39]
  Activity: 463.81%

## CO/C1=C\C(C)=C\[C@@H](C)[C@@H](O)[C@@H](C)C/C(C)=C/C=C/[C@H](OC)[C@@H]([C@@H](C)[C@@H](O)[C@H](C)[C@@]2(O)C[C@@H](O)[C@H](C)[C@@H](C(C)C)O2)OC1=O [BAFILOMYCIN A1]
H4 [40]
  Activity: 691.15%
H4 [41]
  Activity: 1608.62%
H4 [42]
  Activity: 71.96%
H4 [43]
  Activity: 4027.54%

From ChEMBL document CHEMBL1145471, “Small molecule regulators of autophagy identified by an image-based high-throughput screen” (Proc Natl Acad Sci U S A, 2007)
